This is a sample that favours compounds with a hit; in the whole collection about 1.6% have one here.
Neddylation inh: inhibitors of cullin neddylation, primary screen, biochemical, TR-FRET, uHTS, NAE and Ubc12; calls only at 25 µM; AID 651699, 2012; NEDD8-conjugating enzyme Ubc12 (Homo sapiens) + NEDD8-activating enzyme E1 regulatory …; hit rate 0.58% among 360,000; in the data active means inhibition above about 36%
KLK7 zymogen act: proKLK7 zymogen activators, primary screen, biochemical, fluorescence intensity; activation, % at 7 µM; purified proKLK7, EDANS-DABCYL substrate fluorescence; 100% is mature enzyme control, 0% vehicle; hit rate 0.9% among 370,000; AID 652039, 2013;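 active means activation above the mean of all tested compounds plus 3 SD, computed per campaign excluding outliers beyond control limits, cut at about 13% in these data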
procasp3 activ: activators of human procaspase-3 D3A mutant, primary screen, biochemical, absorbance, PC-3 D3A mutant, single concentration; recombinant procaspase-3 D3A, Ac-DEVD-pNA absorbance 405 nm; activation, % at 8.5 µM; hit rate 0.11% among 330,000; AID 463141, 2010;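 active means activation above the mean of all tested compounds plus 3 SD, cut at about 21% in these data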;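 further: 0% = DMSO alone and 100% = DMSO wells spiked with extra 5 µM PC-3 D3A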
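System: Procaspase-3 D3A mutant. Medium: Zinc-free 300 mM NaCl, 50 mM HEPES, 0.01% Triton X-100. Schedule: 1 h preincubation plus 2 h reaction at 25 °C. Measured by: 405 nm absorbance of p-nitroaniline, reads at 0 and 120 min. Read-out: percent activation relative to control range.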
procasp7 counter: procaspase-7 activators, primary screen, counter-screen for procaspase-3 activator project, biochemical, absorbance, HTS, human; recombinant procaspase-7, Ac-DEVD-pNA absorbance 405 nm; D23A/D198A/D206A triple mutant, cannot self-cleave; scale: DMSO 0, 5 µM enzyme 100; activation, % at 8.5 µM; hit rate 0.093% among 330,000; Caspase-7 (Homo sapiens), P55210;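 active means percent activation above the screen-wide mean plus 3 SD, cut at about 25% in these data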
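System: Uncleavable procaspase-7 mutant enzyme; Amount: 2 µM procaspase-7 mutant as dispensed; Schedule: 1 h compound preincubation, 2 h substrate cleavage, 25 °C; Measured by: 405 nm absorbance of p-nitroaniline; Evaluation: percent activation from buffer-corrected 0–120 min absorbance change; Control set: low DMSO alone, high DMSO plus 5 µM PC-7.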
proKLK7 act conf: proKLK7 zymogen activators, confirmation, biochemical, fluorescence intensity, triplicate; shares compounds with KLK7 zymogen act; purified proKLK7, EDANS-DABCYL substrate fluorescence; scaled: vehicle 0, mature enzyme 100; activation, % at 7 µM; hit rate 68% among 3,200; AID 686949, 2013;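 active means activation, as change over the incubation, above the mean of all tested compounds plus 3 SD, cut at about 13% in these data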
EDANS interfere: EDANS-DABCYL substrate optical interference, artefact control for kallikrein-7 zymogen activator project, biochemical, fluorescence intensity, high throughput; hit rate 80% among 3,200; AID 686952, 2013; activation, % at 7 µM; no enzyme, 4 h; solvent 0%, active enzyme control 100%; shares compounds with KLK7 zymogen act;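 active means activation above the all-compound mean plus 3 SD, ignoring values outside control-based bounds, cut at about 4.8% in these data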;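 further: value is the 4 h activation minus the activation read at time zero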
EDANS interf: EDANS fluorescence interference in dose response, no enzyme | shares compounds with KLK7 zymogen act | EDANS-DABCYL peptide fluorescence interference | EC50, µM | hit rate 20% among 250;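 active means compounds that raise the fluorescence signal in this interference counterscreen, with EC50 at or below 10 µM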;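 further: intact quenched peptide substrate alone read at 355 nm excitation and 520 nm emission; signal is fluorescence gain from T0 to T4 after four hours at room temperature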
Active calls of the source: *; i = inactive; · = no result shown.

SMILES	Neddylation inh	KLK7 zymogen act	procasp3 activ	procasp7 counter	proKLK7 act conf	EDANS interfere	others
Cc1cc(=O)oc2cc(NC(=O)c3ccc(OC(F)F)cc3)ccc12	·	2	7	1	·	·
O=C1NN(c2ccccc2)C(=O)C1=Cc1ccccc1O	i	2	·	·	·	·
NC(=O)Cn1cc(/C=N/NC(=O)c2ccc(Cn3cc(Cl)cn3)o2)c(-c2ccccc2)n1	i	20*	·	·	2	1
COC(=O)c1[nH]c2cc(C)ccc2c1NC(=O)CN1CCOCC1	i	0	4	0	·	·
CS(=O)(=O)c1ccc2nc(NC(=O)c3ccco3)sc2c1	i	-1	-20	-23	·	·
COc1ccc(N2CCN(CCC(=O)c3ccc4ccccc4c3)CC2)cc1	i	22*	-28	-38	15*	15*
CCOC(=O)c1n[nH]n2c1nc(=O)c1ccccc12	·	0	·	·	·	·
CCC(=O)Oc1ccc2c(c1)OC1(OC(C)=O)OC(C)CC1=C2C (stereo not given)	·	297*	-39	-1	610*	615*
Cc1ccc(-c2nc3cc(N)ccc3o2)cc1Br	·	-10	2	-5	·	·
O=c1cc(CN2CCc3ccccc32)c2ccc(O)cc2o1	·	19*	7	0	41*	45*
Cc1ccc(NC(=O)C2=CC(c3cccs3)=NS(=O)(=O)N2C)cc1	i	18*	8	0	22*	13*	EDANS interf=i
COc1ccc(OC)c(/C=N/NC(=O)c2cnccn2)c1	i	26*	-10	5	36*	39*
O=C(CN1C(=O)/C(=C/c2ccc(F)cc2)SC1=S)NC1CCS(=O)(=O)C1 (stereo not given)	i	1	-9	-2	·	·
COC(=O)C1=CN(Cc2cccs2)C=C(C(=O)OC)C1c1cccc(Cl)c1	·	-34	14	12	·	·
CCCc1cc(NCCCO)n2c(nc3ccccc32)c1C#N	·	17*	-2	5	-11	-11
Cc1cccc(NC(=O)[C@H]2CC(=O)O[C@@H]2c2ccccc2)c1C	·	0	·	·	·	·
COc1ccc(CNCc2c(O)c(Cl)cc3c(C)c(C)c(=O)oc23)c(OC)c1	i	32*	-2	0	74*	78*
CCCc1cc(=O)oc2c(CN3CCOCC3)c(O)ccc12	·	75*	5	10	72*	63*
O=C(C[n+]1ccc(C(=O)N/N=C/c2ccc(OCc3ccccc3)cc2)cc1)c1ccccc1	i	-1	1	-9	·	·
COc1ccc(NC(=O)CCc2nnc3ccc(NCc4ccco4)nn23)cc1OC	i	0	-5	-4	·	·
CC(C)(C)CC(C)(C)Nc1c(-c2ccc(O)cc2)nc2cnccn12	·	39*	2	-13	-118	-104
CCn1c(=O)c2cc(C(=O)NCCC(C)C)sc2c2ccccc21	i	-2	6	10	·	·
CCCNC(=O)c1ccc2c(=O)c(O)c(-c3ccsc3)[nH]c2c1	·	·	2	-1	·	·
COC(=O)c1ccc(/C=C2\Oc3ccccc3NC2=O)cc1	·	-5	4	-1	·	·
CC(C)OC(=O)c1c(N)n(CCCN2CCOCC2)c2nc3ccccc3nc12	·	28*	-5	-2	9	7.4*
COc1cc(-n2c(C)nc3cc(C(=O)N4CCCCC4)ccc32)cc(OC)c1OC	·	0	·	·	·	·
